Compounds with a hit are over-represented: about 5.6% of the library has one in this group of screens.
MPTP inh – inhibitors of mitochondrial permeability transition pore; isolated mouse mitochondria, Ca2+ swelling absorbance, 30 min; inhibition, % at 10 µM; hit rate 1.4% among 360,000; AID 602449;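 active = inhibition of 50% or more, scaled per plate between neutral and stimulator controls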
aDG glyco up – alpha-DG glycosylation activation; Pro5-aDG cells, alpha-DG glycosylation AlphaScreen (IIH6); 0% Pro5, 100% B10-LARGE cell signal; activation, % at 10 µM; hit rate 0.22% among 360,000;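 active = activation of at least 8% versus controls, or a plate z-score of at least 8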;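 note: Pro5 are CHO cells carrying HIG-tagged alpha-DG that lacks glycosylation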
UPR XBP1 act – activators of adaptive arm of unfolded protein response (XBP1) | activation, % at 20 µM | CHO-XBP1 luciferase reporter, IRE1-XBP1 UPR activation, luminescence; percent of tunicamycin response, DMSO as zero | hit rate 0.33% among 330,000;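 active = versus positive control, 20 µM dose yields 30% or more activation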
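Material: CHO-XBP1 cells stably carrying IRE1-XBP1-driven luciferase reporter / Amount: 1000 cells per well / Compound: 20 µM, 1% DMSO / Times: 6 h treatment, 37 °C / Detection: luciferase luminescence / Measure: % activation of reporter signal versus tunicamycin and DMSO controls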
NR3A LBD binder – modulators (binders) of human NR3A ligand-binding domain. NR3A LBD differential scanning fluorimetry, Tm shift; 0% = protein alone, 100% = glycine-bound protein. Tm shift relative to glycine control, % at 25 µM. hit rate 2.5% among 340,000;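 active = melting temperature shift of at least 10% of the positive control shift, at one fixed dose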
UPR CHOP act – activators of apoptotic arm of unfolded protein response (CHOP); activation, % at 10 µM; AID 449763; hit rate 0.34% among 330,000; CHO-CHOP luciferase reporter, UPR activation, luminescence; percent of tunicamycin response over DMSO baseline;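 active = at 10 µM dose, activation of 40% or more, normalized to positive control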
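Dosing – one dose, 10 µM in 0.5% DMSO · System – CHO-CHOP cells, stable luciferase reporter of PERK-eIF2a-CHOP signalling · Input – 500 cells/well · Control set – tunicamycin 10 µg/mL final as positive, DMSO-only wells as negative · Timing – 6 h compound treatment, 37 °C · Measure – % activation vs tunicamycin · Technique – luminescence read with Steady-Glo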
CHOP inh – CHOP inhibition in unfolded protein response. inhibition, % at 10 µM. AID 2732. CHO-K1 CHOP-promoter luciferase, tunicamycin-induced, 15-18 h. hit rate 3.8% among 220,000;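 active = compounds that reduced the stress-induced luciferase reporter signal by more than about 70% of percent inhibition, limit read from the data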
Hits are given with their value; n = inactive; x = no result given.

SMILES | MPTP inh | aDG glyco up | UPR XBP1 act | NR3A LBD binder | UPR CHOP act | CHOP inh
O=C(CSc1nnc(CNC(=O)c2c(F)cccc2Cl)o1)NCc1ccccc1 | n | n | n | n | n | x
CC1CCCCN1S(=O)(=O)c1ccc(C(=O)N2CCOCC2)cc1 (centres undefined) | n | n | n | n | n | x
CC(Oc1ccc(Br)cc1)C(=O)Nc1nnc(C2CC2)s1 (centres undefined) | n | n | n | n | n | x
CCOC(=O)c1ccc2nc(NC(=O)c3cccs3)sc2c1 | n | n | n | 42 | n | n
CCOC(=O)C1=C(COC(=O)c2cc(S(=O)(=O)N3CCOCC3)ccc2F)NC(=O)NC1C (centres undefined) | n | n | x | n | x | x
Cc1cccc(COc2ccc(/C=N/NC(=O)c3nnn(-c4nonc4N)c3CN3CCCCC3)cc2)c1 | n | n | n | 13 | n | x
COc1ccc(C(=O)Nc2nc3ccc(S(C)(=O)=O)cc3s2)cc1 | n | n | n | 10.4 | n | n
CC(COc1ccccc1Cc1ccccc1)N1CCCCC1 (centres undefined) | x | x | n | x | n | x
Cc1ccc(NC(=O)CS(=O)CC(=O)NC23CC4CC(CC(C4)C2)C3)cc1 (centres undefined) | n | n | n | n | n | x
O=[N+]([O-])c1ccc(S(=O)(=O)CC(CN2CCOCC2)N2CCOCC2)cc1 (centres undefined) | n | n | n | n | n | n
COc1cc(NC(=O)Nn2cnnc2)cc(OC)c1OC | n | n | n | n | n | x
Nn1c(SCC(=O)Nc2ccc3c(c2)OCCO3)nnc1-c1ccncc1 | n | n | n | 17 | n | x
C[C@@H]1CN(S(=O)C(C)(C)C)[C@@H](CCO)/C1=C\CCO (some centres undefined) | n | n | x | n | x | x
COc1ccc(CNC(=O)C(C)Sc2nc3ccccc3c(=O)n2CC2CCCO2)cc1 (centres undefined) | n | n | n | n | n | x
CN(Cc1ccccc1)C(=O)[C@@H]1CCCN1C(=O)[C@@H]1CCCN1C(=O)c1ccccc1 | n | n | x | x | x | x
Cc1cc(NC(=O)COC(=O)CNS(=O)(=O)c2c(F)cc(F)cc2Br)no1 | n | n | n | n | n | x
CC(C)(C)c1ccc(S(=O)(=O)N2CCN(Cc3cc4c(cc3O)OCO4)CC2)cc1 | n | n | n | n | n | x
O=C(NC(=S)Nc1ccc2oc(=O)ccc2c1)c1cc2ccccc2o1 | n | n | n | n | n | n
O=C(O)CCn1cc(C2CC(c3ccccc3)=NN2c2ccccc2)c(-c2ccccc2)n1 (centres undefined) | n | n | n | n | n | 80
CC(=O)c1ccc(OC(C)C(=O)NCC2(N3CCOCC3)CCCCC2)cc1 (centres undefined) | n | n | n | n | n | x
COC(=O)CC/C(C)=N\Nc1ccc([N+](=O)[O-])cc1[N+](=O)[O-] | n | n | n | n | n | 75
O=C(CCc1ccccc1)Nc1ccccc1 | n | n | n | n | n | n
COc1ccc(Cl)cc1NC(=O)C(C)N1CCN(C/C=C/c2ccccc2)CC1 (centres undefined) | n | n | n | n | n | 74
CCOC(=O)C1(C#N)Cc2ccccc2C1 | n | n | x | n | x | x
CC(=NNC1=NCCN1)c1cnn(C2=NCCN2)c1C | n | n | x | x | x | x
SMILES | MPTP inh | aDG glyco up | UPR XBP1 act | NR3A LBD binder | UPR CHOP act | CHOP inh
Cc1cc2ncn(/N=C/c3ccc([N+](=O)[O-])o3)c2cc1C | n | n | n | 10 | n | n
COc1cc(C(=O)OC(C)c2ccc(F)cc2)ccc1OCC(=O)N1CCOCC1 (centres undefined) | n | n | n | n | n | x
O=C(NC(=S)N1CCCCCC1)c1ccc(Cl)cc1Cl | n | n | n | n | n | n
O=C(O)C1C2C=CC3(CN(c4cccc(C(F)(F)F)c4)C(=O)C13)O2 (centres undefined) | n | n | n | 11.2 | n | n
Cc1occc1C(=O)Nc1ccc2c(c1)CCC2 | n | n | n | 11 | n | n
Cc1ccc(S(=O)(=O)NCC(C)n2cncn2)cc1 (centres undefined) | n | n | n | n | n | x
O=C(OCC(=O)N1CCc2ccccc21)c1ccc(Br)o1 | n | n | n | n | n | x
Cc1nn(-c2ccccc2)c(C)c1/C=N/NC(=O)CSc1nnc(SCc2cccc3ccccc23)s1 | n | n | n | 16 | n | n
O=C(N/N=C/c1ccc(-c2cccc(C(F)(F)F)c2)o1)c1ccccc1Br | n | n | n | 15 | n | n
CC(C)(C)c1cc(C(=O)Nc2cccc3ccccc23)ccn1 | n | n | n | 683.0 | n | n
Cc1ccc(C)c(N2CCN(C(=O)CCc3nc(-c4ccc(F)cc4)no3)CC2)c1 | n | n | n | n | n | x
COc1ccc(C(=O)Nc2ccc(NC(=O)c3ccccc3OC)nc2)cc1 | n | n | n | 25 | n | x
Nc1nonc1-n1nnc(C(=O)N/N=C/c2ccc(OCc3ccccc3)cc2)c1CNc1ccccc1 | n | n | n | 31 | n | x
CC(C)n1c(NCCc2ccccc2)nc2c1c(=O)n(C)c(=O)n2C | n | n | n | n | n | 75
CC(C)C(=O)Nc1ccc(Nc2ccccc2)cc1 | n | n | n | 26 | n | n
Cc1ccc2nc(-c3ccc4c(c3)OCCO4)cn2c1 | n | n | n | n | n | 94
Nc1nonc1-n1nnc(C(=O)N/N=C/c2ccc(OCc3ccccc3F)cc2)c1CN1CCCCC1 | n | n | n | 16 | n | x
COc1ccc2nc(NC(=O)c3ccc(NC(=O)C4CCCO4)cc3)sc2c1 (centres undefined) | n | n | n | 20.1 | n | x
COc1ccc(NC(=O)CNC(=O)Cn2c(C)cc3ccccc3c2=O)c(OC)c1 | n | n | n | n | n | n
COc1cc(/C=C(\C#N)c2nc3ccccc3o2)ccc1O | n | n | n | 15 | n | n
COc1ccc(S(=O)(=O)NCC2CCCO2)cc1NC(=O)c1ccccc1 (centres undefined) | n | n | n | n | n | x
Cc1ccc(SCC(=O)Nc2cccc(-c3nnc(-c4ccco4)o3)c2)cc1 | n | n | n | n | n | 70.7
COc1ccc(NC(=O)c2nnn(CC(=O)Nc3ccc4c(c3)OCO4)c2N)cc1OC | n | n | n | n | n | x
COc1cc2cc(C(=O)NC(C)c3cccc4ccccc34)c(N)nc2cc1OC (centres undefined) | n | n | x | x | x | x
O=C(Nc1ccc2c(c1)OCO2)c1ccc(Cl)c(S(=O)(=O)N2CCOCC2)c1 | n | n | n | 18 | n | x
S=c1[nH]nc(-c2cc(-c3ccccc3)n[nH]2)n1/N=C/c1ccccc1 | n | n | n | n | n | n
CCn1c2c(c3cc(Br)ccc31)CCC/C2=N\O | n | n | n | n | n | 89.6
